Measurements from ChEMBL document CHEMBL2311425, “Histone deacetylase (HDAC) inhibitors with a novel connecting unit linker region reveal a selectivity profile for HDAC4 and HDAC5 with improved activity against chemoresistant cancer cells” (J Med Chem, 2013).

Legend:
[1] = system: A2780; assay: Potentiation of 5 uM cisplatin-induced toxicity in 5 uM cisplatin resistant human A2780 cells at 1 uM pretreated for 48 hrs followed by 5 uM cisplatin treatment by MTT assay; assay type: functional
[2] = system: A2780; assay: Potentiation of 5 uM cisplatin-induced toxicity in 5 uM cisplatin resistant human A2780 cells at 0.5 uM pretreated for 48 hrs followed by 5 uM cisplatin treatment by MTT assay; assay type: functional
[3] = system: A2780; assay: Potentiation of 5 uM cisplatin-induced toxicity in 5 uM cisplatin resistant human A2780 cells at 0.25 uM pretreated for 48 hrs followed by 5 uM cisplatin treatment by MTT assay; assay type: functional
[4] = system: CAL-27; assay: Potentiation of 2.5 uM cisplatin-induced toxicity in 1 uM cisplatin resistant human CAL27 cells at 1 uM pretreated for 48 hrs followed by 1 uM cisplatin treatment by MTT assay; assay type: functional
[5] = system: CAL-27; assay: Potentiation of 2.5 uM cisplatin-induced toxicity in 1 uM cisplatin resistant human CAL27 cells at 0.5 uM pretreated for 48 hrs followed by 1 uM cisplatin treatment by MTT assay; assay type: functional
[6] = system: MDA-MB-231; assay: Potentiation of 10 uM cisplatin-induced toxicity in 1 uM cisplatin resistant human MDA-MB-231 cells at 1.5 uM pretreated for 48 hrs followed by 1 uM cisplatin treatment by MTT assay; assay type: functional
[7] = system: MDA-MB-231; assay: Potentiation of 5 uM cisplatin-induced toxicity in 1 uM cisplatin resistant human MDA-MB-231 cells at 1 uM pretreated for 48 hrs followed by 1 uM cisplatin treatment by MTT assay; assay type: functional
[8] = system: A2780; assay: Potentiation of 1 uM cisplatin-induced toxicity in 5 uM cisplatin resistant human A2780 cells at 0.25 uM pretreated for 48 hrs followed by 5 uM cisplatin treatment by MTT assay; assay type: functional
[9] = system: KYSE-510; assay: Potentiation of 0.5 uM cisplatin-induced toxicity in 0.5 uM cisplatin resistant human KYSE-510 cells at 0.5 uM pretreated for 48 hrs followed by 0.5 uM cisplatin treatment by MTT assay; assay type: functional
[10] = system: KYSE-510; assay: Potentiation of 0.5 uM cisplatin-induced toxicity in 0.5 uM cisplatin resistant human KYSE-510 cells at 0.25 uM pretreated for 48 hrs followed by 0.5 uM cisplatin treatment by MTT assay; assay type: functional
[11] = system: CAL-27; assay: Potentiation of 1 uM cisplatin-induced toxicity in 1 uM cisplatin resistant human CAL27 cells at 1.5 uM pretreated for 48 hrs followed by 1 uM cisplatin treatment by MTT assay; assay type: functional
[12] = system: CAL-27; assay: Potentiation of cisplatin-induced toxicity in cisplatin resistant human CAL27 cells at 1 uM pretreated for 48 hrs followed by cisplatin treatment by MTT assay; assay type: functional
Outline: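 Resistant sublines pretreated 48 h with 1 μM HDAC inhibitor, then cisplatin over a concentration range for 72 h; MTT viability read at 544/690 nm. Cisplatin IC50 from four-parameter logistic fit of pooled data (≥3 experiments, triplicate); shift factor = IC50 of cisplatin alone divided by IC50 of the combination.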

[13] = target: Histone deacetylase 5 (Homo sapiens, UniProt Q9UQL6); assay: Inhibition of human HDAC5 by fluorescence assay
[14] = target: Histone deacetylase 2 (Homo sapiens, UniProt Q92769); assay: Inhibition of human HDAC2 by fluorescence assay
[15] = system: KYSE-510; assay: Cytotoxicity against cisplatin sensitive human KYSE-510 cells after 72 hrs by MTT assay; assay type: functional, cell-based; details: KYSE-510, 72 h
[16] = system: MDA-MB-231; assay: Cytotoxicity against cisplatin resistant human MDA-MB-231 cells after 72 hrs by MTT assay; assay type: functional, cell-based; details: MDA-MB-231, 72 h
[17] = system: MDA-MB-231; assay: Potentiation of […] cisplatin-induced toxicity in 1 uM cisplatin resistant human MDA-MB-231 cells at 1.5 uM pretreated for 48 hrs followed by 1 uM cisplatin treatment by MTT assay; assay type: functional
[18] = system: MDA-MB-231; assay: Potentiation of […] cisplatin-induced toxicity in 1 uM cisplatin resistant human MDA-MB-231 cells at 0.25 uM pretreated for 48 hrs followed by 1 uM cisplatin treatment by MTT assay; assay type: functional
[19] = target: Histone deacetylase; assay: Inhibition of HDAC in human A2780 cells after 18 hrs by fluorescence assay; assay type: cell-based
[20] = system: KYSE-510; assay: Potentiation of 3.16 uM cisplatin-induced toxicity in 0.5 uM cisplatin resistant human KYSE-510 cells at 1.5 uM pretreated for 48 hrs followed by 0.5 uM cisplatin treatment by MTT assay; assay type: functional
[21] = system: KYSE-510; assay: Potentiation of 3.16 uM cisplatin-induced toxicity in 0.5 uM cisplatin resistant human KYSE-510 cells at 1 uM pretreated for 48 hrs followed by 0.5 uM cisplatin treatment by MTT assay; assay type: functional
[22] = system: KYSE-510; assay: Potentiation of 3.16 uM cisplatin-induced toxicity in 0.5 uM cisplatin resistant human KYSE-510 cells at 0.25 uM pretreated for 48 hrs followed by 0.5 uM cisplatin treatment by MTT assay; assay type: functional
[23] = system: CAL-27; assay: Potentiation of 10 uM cisplatin-induced toxicity in 1 uM cisplatin resistant human CAL27 cells at 1 uM pretreated for 48 hrs followed by 1 uM cisplatin treatment by MTT assay; assay type: functional
[24] = system: CAL-27; assay: Potentiation of 10 uM cisplatin-induced toxicity in 1 uM cisplatin resistant human CAL27 cells at 0.5 uM pretreated for 48 hrs followed by 1 uM cisplatin treatment by MTT assay; assay type: functional
[25] = system: KYSE-510; assay: Potentiation of 1 uM cisplatin-induced toxicity in 0.5 uM cisplatin resistant human KYSE-510 cells at 1.5 uM pretreated for 48 hrs followed by 0.5 uM cisplatin treatment by MTT assay; assay type: functional
[26] = system: KYSE-510; assay: Potentiation of 1 uM cisplatin-induced toxicity in 0.5 uM cisplatin resistant human KYSE-510 cells at 0.5 uM pretreated for 48 hrs followed by 0.5 uM cisplatin treatment by MTT assay; assay type: functional
[27] = system: KYSE-510; assay: Potentiation of 1 uM cisplatin-induced toxicity in 0.5 uM cisplatin resistant human KYSE-510 cells at 0.25 uM pretreated for 48 hrs followed by 0.5 uM cisplatin treatment by MTT assay; assay type: functional
[28] = system: CAL-27; assay: Potentiation of 5 uM cisplatin-induced toxicity in 1 uM cisplatin resistant human CAL27 cells at 0.5 uM pretreated for 48 hrs followed by 1 uM cisplatin treatment by MTT assay; assay type: functional
[29] = system: MDA-MB-231; assay: Potentiation of 25 uM cisplatin-induced toxicity in 1 uM cisplatin resistant human MDA-MB-231 cells at 1.5 uM pretreated for 48 hrs followed by 1 uM cisplatin treatment by MTT assay; assay type: functional
[30] = system: A2780 CisR (Homo sapiens); assay: cells; details: 72 h

Chain of Histone deacetylase 2 (Q92769 whole entry): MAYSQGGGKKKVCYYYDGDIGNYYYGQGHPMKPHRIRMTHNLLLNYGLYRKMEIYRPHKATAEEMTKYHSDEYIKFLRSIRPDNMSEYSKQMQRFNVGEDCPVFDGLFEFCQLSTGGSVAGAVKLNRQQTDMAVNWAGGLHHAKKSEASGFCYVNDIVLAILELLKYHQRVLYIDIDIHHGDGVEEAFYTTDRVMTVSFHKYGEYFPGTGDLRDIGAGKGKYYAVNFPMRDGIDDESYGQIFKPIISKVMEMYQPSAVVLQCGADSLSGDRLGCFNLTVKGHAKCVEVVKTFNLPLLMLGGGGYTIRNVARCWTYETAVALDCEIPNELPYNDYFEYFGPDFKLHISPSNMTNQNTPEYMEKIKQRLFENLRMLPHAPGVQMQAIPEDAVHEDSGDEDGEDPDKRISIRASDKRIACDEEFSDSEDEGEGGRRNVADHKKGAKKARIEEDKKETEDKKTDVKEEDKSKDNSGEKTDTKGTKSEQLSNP
Chain of Histone deacetylase 5 (Q9UQL6 whole entry): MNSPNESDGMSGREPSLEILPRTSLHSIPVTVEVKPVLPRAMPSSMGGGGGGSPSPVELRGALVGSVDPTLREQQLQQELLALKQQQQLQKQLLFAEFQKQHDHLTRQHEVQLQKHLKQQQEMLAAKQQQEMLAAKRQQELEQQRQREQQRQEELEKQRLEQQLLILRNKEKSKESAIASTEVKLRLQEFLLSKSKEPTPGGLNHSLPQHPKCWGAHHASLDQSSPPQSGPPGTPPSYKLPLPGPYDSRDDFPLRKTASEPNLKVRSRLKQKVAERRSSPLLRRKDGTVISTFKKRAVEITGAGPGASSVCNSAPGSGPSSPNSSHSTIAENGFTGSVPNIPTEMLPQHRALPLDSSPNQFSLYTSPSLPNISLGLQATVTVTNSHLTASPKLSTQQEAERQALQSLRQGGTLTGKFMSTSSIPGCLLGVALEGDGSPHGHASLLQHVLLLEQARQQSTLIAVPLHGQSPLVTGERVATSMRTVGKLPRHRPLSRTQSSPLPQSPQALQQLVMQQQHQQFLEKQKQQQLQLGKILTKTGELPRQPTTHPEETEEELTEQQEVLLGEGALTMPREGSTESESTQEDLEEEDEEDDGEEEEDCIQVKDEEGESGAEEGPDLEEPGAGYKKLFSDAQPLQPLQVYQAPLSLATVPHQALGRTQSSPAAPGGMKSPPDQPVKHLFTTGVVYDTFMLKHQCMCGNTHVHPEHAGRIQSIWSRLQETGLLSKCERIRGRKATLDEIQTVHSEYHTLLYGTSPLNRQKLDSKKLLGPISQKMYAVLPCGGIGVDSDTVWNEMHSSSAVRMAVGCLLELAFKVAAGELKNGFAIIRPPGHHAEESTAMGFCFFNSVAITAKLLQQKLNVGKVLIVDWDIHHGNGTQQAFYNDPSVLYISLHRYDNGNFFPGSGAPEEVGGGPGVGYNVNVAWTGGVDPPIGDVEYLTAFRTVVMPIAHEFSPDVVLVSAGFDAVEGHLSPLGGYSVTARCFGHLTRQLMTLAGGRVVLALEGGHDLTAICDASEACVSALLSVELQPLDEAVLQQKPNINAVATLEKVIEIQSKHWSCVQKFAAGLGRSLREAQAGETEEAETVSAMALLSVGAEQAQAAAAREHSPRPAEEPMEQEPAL

Cc1cc(C)cc(C(=O)NOCCCCCC(=O)NO)c1
Activity [1]: Dose-dependent effect | fractional inhibitory concentration index (FICI) [1]: 0.64 | Activity [2]: Dose-dependent effect | fractional inhibitory concentration index (FICI) [2]: 0.73 | Activity [3]: Dose-dependent effect | fractional inhibitory concentration index (FICI) [3]: 0.85 | Activity [4]: Dose-dependent effect | fractional inhibitory concentration index (FICI) [4]: 0.38 | Activity [5]: Dose-dependent effect | Activity [6]: Dose-dependent effect | fractional inhibitory concentration index (FICI) [6]: 0.79 | Activity [7]: Dose-dependent effect | Activity [8]: Dose-dependent effect | Activity [9]: Dose-dependent effect | fractional inhibitory concentration index (FICI) [9]: 0.13 | Activity [10]: Dose-dependent effect | fractional inhibitory concentration index (FICI) [10]: 0.18 | Activity [11]: Dose-dependent effect | fractional inhibitory concentration index (FICI) [11]: 0.48 | Activity [12]: Dose-dependent effect | fold change (FC) [12]: 21.6 | IC50 [13]: 4.22 nM | IC50 [14]: 881 nM | IC50 [15]: 2960 nM | IC50 [16]: 1680 nM | Activity [17]: Dose-dependent effect | fractional inhibitory concentration index (FICI) [17]: 0.8 | Activity [18]: Dose-dependent effect | fractional inhibitory concentration index (FICI) [18]: 0.9 | IC50 [19]: 650 nM | Activity [20]: Dose-dependent effect | fractional inhibitory concentration index (FICI) [20]: 0.12 | Activity [21]: Dose-dependent effect | fractional inhibitory concentration index (FICI) [21]: 0.09 | Activity [22]: Dose-dependent effect | fractional inhibitory concentration index (FICI) [22]: 0.18 | Activity [23]: Dose-dependent effect | fractional inhibitory concentration index (FICI) [23]: 0.24 | Activity [24]: Dose-dependent effect | fractional inhibitory concentration index (FICI) [24]: 0.41 | Activity [25]: Dose-dependent effect | fractional inhibitory concentration index (FICI) [25]: 0.05 | Activity [26]: Dose-dependent effect | fractional inhibitory concentration index (FICI) [26]: 0.08 | Activity [27]: Dose-dependent effect | fractional inhibitory concentration index (FICI) [27]: 0.13 | Activity [28]: Dose-dependent effect | fractional inhibitory concentration index (FICI) [28]: 0.45 | Activity [29]: Dose-dependent effect | fractional inhibitory concentration index (FICI) [29]: 0.73 | IC50 [30]: 320 nM
